Results reported in publication PMC3152441 (Chemistry & biology, 2011).

How the values were obtained:
IκBα = experiment: γ-tri-DAP-induced expression of NF-κB target gene IκBα; assay type: cell-based
RIG-I/MDA-5, IRF3 = experiment: HEK293T ISRE-driven luciferase reporter, other interferon response stimuli; assay type: cell-based; conditions: 5 μM compound; poly(I:C), poly(dA:dT), Sendai virus
Method in brief: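 HEK293T cells stably expressing an ISRE-driven luciferase reporter were cultured ± 5 μM test compound with 1 μg/ml poly(I:C) (LyoVec lipid transfection), 1 μg/ml poly(dA:dT) (LyoVec) or Sendai virus. Luciferase was measured after 24 h. Mean ± SD, n=4.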

[1] = tested on: NF-κB, MAPK and Akt signalings; experiment: γ-tri-DAP-dependent signaling; assay type: cell-based
inflammasomes = experiment: IL-1β secretion induced by inflammasome activators; assay type: cell-based; conditions: 5 μM compound; MSU, poly(dA:dT), LPS plus ATP, S. typhimurium
Method in brief: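 RAW264.7 macrophages were treated with 5 μM test compound, with LPS pre-treatment to induce pro-IL-1β synthesis. Supernatants were taken at 2 h (Salmonella) or 4 h (others). IL-1β by ELISA. Mean ± SD, n=3.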

[2] = Cell viability under diverse cell treatments; assay type: cell-based
TLR1, 2, 4, 5, 6 and 8 = experiment: THP.1 macrophage NF-κB/AP-1-inducible SEAP reporter, TLR agonists; assay type: cell-based, Human; conditions: 5 μM compound, 24 h, PMA-differentiated THP.1
Method in brief: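 PMA-differentiated THP.1 cells carrying NF-κB-driven SEAP were cultured ± 5 μM test compound with TLR inducers: 0.5 μg/ml Pam3CSK4, heat-killed Listeria monocytogenes (HKLM), 1 μg/ml FSL-1, 0.5 μg/ml LPS, 0.5 μg/ml flagellin or 1 μg/ml ssRNA40. Supernatant SEAP was measured after 24 h, as % of inducer alone. Mean ± SEM, n=2.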

Bcl-XL and Bid = experiment: Ni/NTA pull-down of purified His6-tagged control proteins; conditions: purified protein, 20 μM compound
Method in brief: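 Purified His6-Bcl-XL or His6-Bid (≈0.4 ug) was pre-incubated 60 min with 20 μM test compound, with DMSO as control. Ni-NTA agarose beads were added and incubated overnight at 4°C. Pulled-down protein was immunoblotted with anti-His antibody. Bands were quantified relative to the DMSO control.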

NOD1 signaling = experiment: Gene transfection experiments in HEK 293T-NF-κB-luciferase cells; assay type: cell-based
Method in brief: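 HEK293T NF-κB-luciferase cells were transfected with NOD1, RIP2, XIAP or GFP plasmids in various combinations. After 24 h, cells were cultured ± 3.5 μg/ml γ-tri-DAP, ± 10 μM test compound, or both, for 24 h. Luciferase was normalised to GFP-transfected cells (100%). Mean ± SD, n=4.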

NOD2 = NOD2 (Homo sapiens, UniProt Q9HC29); experiment: Subcellular fractionation of MCF-7 cells stably expressing epitope-tagged NOD2; assay type: cell-based; conditions: MCF-7 cells expressing NOD2
NOD2, sequence (Q9HC29 whole entry): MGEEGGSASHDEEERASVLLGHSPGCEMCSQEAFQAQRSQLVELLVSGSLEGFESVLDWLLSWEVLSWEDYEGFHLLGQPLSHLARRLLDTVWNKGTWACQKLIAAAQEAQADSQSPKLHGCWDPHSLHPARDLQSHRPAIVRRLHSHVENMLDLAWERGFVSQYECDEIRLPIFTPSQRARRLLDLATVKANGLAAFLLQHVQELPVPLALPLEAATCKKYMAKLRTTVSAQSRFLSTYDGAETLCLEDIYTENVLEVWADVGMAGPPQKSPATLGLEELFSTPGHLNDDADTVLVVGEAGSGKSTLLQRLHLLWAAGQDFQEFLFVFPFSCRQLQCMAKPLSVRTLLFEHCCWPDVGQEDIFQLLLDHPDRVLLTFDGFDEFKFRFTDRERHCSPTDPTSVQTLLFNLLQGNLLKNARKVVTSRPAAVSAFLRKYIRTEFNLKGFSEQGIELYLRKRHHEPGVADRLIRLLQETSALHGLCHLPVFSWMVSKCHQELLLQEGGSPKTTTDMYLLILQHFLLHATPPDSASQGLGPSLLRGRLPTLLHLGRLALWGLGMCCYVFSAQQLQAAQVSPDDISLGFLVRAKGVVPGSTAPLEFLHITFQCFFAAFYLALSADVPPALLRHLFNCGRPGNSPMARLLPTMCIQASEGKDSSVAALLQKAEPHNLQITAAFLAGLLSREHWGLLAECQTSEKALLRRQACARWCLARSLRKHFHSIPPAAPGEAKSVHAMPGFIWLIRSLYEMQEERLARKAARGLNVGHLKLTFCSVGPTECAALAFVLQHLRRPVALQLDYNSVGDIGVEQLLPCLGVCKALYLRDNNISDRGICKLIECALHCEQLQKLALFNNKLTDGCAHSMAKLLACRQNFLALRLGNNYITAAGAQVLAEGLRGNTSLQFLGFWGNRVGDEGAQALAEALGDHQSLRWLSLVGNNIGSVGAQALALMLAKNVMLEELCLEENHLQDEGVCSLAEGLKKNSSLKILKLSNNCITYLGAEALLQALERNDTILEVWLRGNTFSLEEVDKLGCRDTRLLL

TLR9 = target: T1, TLR9 (Homo sapiens, UniProt Q9NR96); experiment: 697 pre-B leukemia cells NF-κB-luciferase reporter, CpG DNA; assay type: cell-based; conditions: 697 cells, 10 μM compound, 5 μM ODN2006, 24h
T1 sequence (Q9NR96 26-1032): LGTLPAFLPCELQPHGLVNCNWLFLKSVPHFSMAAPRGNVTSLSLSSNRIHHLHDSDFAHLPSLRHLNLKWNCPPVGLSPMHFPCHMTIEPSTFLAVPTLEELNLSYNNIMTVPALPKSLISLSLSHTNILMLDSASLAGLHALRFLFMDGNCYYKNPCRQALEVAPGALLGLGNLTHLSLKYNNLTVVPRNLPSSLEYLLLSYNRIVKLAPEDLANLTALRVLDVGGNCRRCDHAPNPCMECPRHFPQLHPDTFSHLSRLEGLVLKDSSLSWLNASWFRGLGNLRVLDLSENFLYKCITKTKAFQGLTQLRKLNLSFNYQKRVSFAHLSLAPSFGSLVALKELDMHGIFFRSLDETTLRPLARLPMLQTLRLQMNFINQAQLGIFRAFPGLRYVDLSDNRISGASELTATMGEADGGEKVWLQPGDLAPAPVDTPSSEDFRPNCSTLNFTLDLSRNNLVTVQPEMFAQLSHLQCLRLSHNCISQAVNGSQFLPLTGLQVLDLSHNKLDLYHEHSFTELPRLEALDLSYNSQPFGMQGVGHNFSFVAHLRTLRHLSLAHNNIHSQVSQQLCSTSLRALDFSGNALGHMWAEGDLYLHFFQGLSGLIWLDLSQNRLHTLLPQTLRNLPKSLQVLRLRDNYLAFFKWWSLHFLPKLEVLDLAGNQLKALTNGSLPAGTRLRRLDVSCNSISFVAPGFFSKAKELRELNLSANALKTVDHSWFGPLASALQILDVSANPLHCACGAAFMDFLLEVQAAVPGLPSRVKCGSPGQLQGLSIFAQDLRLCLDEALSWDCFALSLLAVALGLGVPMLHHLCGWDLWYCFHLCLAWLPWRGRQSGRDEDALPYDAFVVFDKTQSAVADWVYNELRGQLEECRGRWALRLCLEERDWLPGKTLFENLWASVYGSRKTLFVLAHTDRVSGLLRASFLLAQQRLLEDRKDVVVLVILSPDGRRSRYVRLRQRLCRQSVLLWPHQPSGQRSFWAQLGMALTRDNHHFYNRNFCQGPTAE
Method in brief: (§1)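 697 cells stably carrying an NF-κB-luciferase reporter were cultured with or without 10 μM test compound plus inducer: 100 ng/ml BAFF or 5 μM ODN2006 as TLR9 ligand. Luciferase activity was read 24 h later. Mean ± SD, n=3.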

[3] = tested on: non-canonical NF-κB activation induced by BAFF; experiment: 697 pre-B leukemia cells NF-κB-luciferase reporter, BAFF; assay type: cell-based; conditions: 697 cells, 10 μM compound, 100 ng/ml BAFF, 24h
Method in brief: as §1

Cc1ccc(S(=O)(=O)n2c(N)nc3ccccc32)cc1 [CID-1088438]
γ-tri-DAP-induced expression of IκBα at the mRNA level (IκBα): inhibited
ISRE-driven reporter gene activity induced by other interferon response stimuli (RIG-I/MDA-5, IRF3): no inhibition
Akt survival pathway [1]: without affecting
γ-tri-DAP-dependent activation of MAPK (p38 phosphorylation) [1]: inhibits
γ-tri-DAP-dependent activation of NF-κB (IκBα phosphorylation and degradation) [1]: inhibits
IL-1β secretion induced by various inflammasome activators (inflammasomes): did not inhibit
Cell viability [2]: not affected
NF-κB-inducible SEAP activity induced by TLR agonists (TLR1, 2, 4, 5, 6 and 8): No inhibitory effects
binding of His6-tagged control proteins Bcl-XL and Bid to Ni/NTA (Bcl-XL and Bid): without affecting
site of action in NOD1 signaling (NOD1, RIP2, XIAP transfection) (NOD1 signaling; 10 μM compound, 24 hrs): targets NOD1 signaling upstream of RIP2
impact in cells over-expressing IKKγ/NEMO, MYD88, FLIP, CARD6, APAF1 or NLRC4 (NOD1 signaling; data not shown): No significant impact
NOD2 compartmentalization (NOD2): No changes
NF-κB activity induced by TLR9 ligand CpG DNA (TLR9): did not inhibit
non-canonical NF-κB activation induced by BAFF [3]: not inhibited
